Consider three compounds from publication PMC4409786 (Cancer discovery, 2014).

The subject of series [1] is DU145 cells. As to the kind of experiment: DU145 invasion with prostate fibroblast conditioned medium and TMPRSS2. Format: cell-based.
The test system of a further series is prostate bone metastasis. Conditions: human clinical trials ref 42; cited from earlier work.
The target in a further series is thrombin (Homo sapiens, UniProt P00734). As to the kind of experiment: Thrombin inhibition. Type of series: biochemical.
Series [2] has as its system LNCaP cells. Description: HGF-induced invasion assay. Type of series: cell-based. Conditions: natively express TMPRSS2, p<0.01. In short, it runs like this:
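Invasion through basement-membrane matrix, measured with a commercial 96-well invasion kit. LNCaP cells are exposed to exogenous paracrine-acting HGF and compared with serum-free medium.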

For a further series, the target named is hepsin (Homo sapiens, UniProt P05981). As to the kind of experiment: Hepsin protease inhibition with optimal peptide substrate. Type of series: biochemical. In short, it runs like this:
(§1)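 Each enzyme is assayed with its optimal peptide substrate, and substrate concentrations are determined after 30 minutes.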

The next series concerns C4-2B cells. Description: HGF-induced invasion assay. Format: cell-based. The following applies: natively express TMPRSS2, p<0.01.
A further series relates to TRAMP mice. Description: In vivo treatment of TRAMP mice: primary tumor and spontaneous metastasis. Set-up: species or system mouse. Conditions: 30mg/kg intraperitoneal three times per week, p=0.04 versus vehicle.
Series [3] relates to LNCaP cells. As to the kind of experiment: In vitro cell toxicity, LNCaP. Type of series: cell-based. The following applies: 48-hour, 0μM to 250μM.
A further series concerns PC-3^TMPRSS2 cells. As to the kind of experiment: Matrigel invasion assay, HGF-promoted. Format: cell-based. Conditions: PC-3^TMPRSS2, p<0.01. In a few lines:
(§2)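 TMPRSS2 coding sequence is cloned and transfected into DU145 or PC3 cells, and stable lines are selected with antibiotic; vector-transfected cells are the controls. Invasion through Matrigel is measured with a commercial 96-well invasion kit, under standard culture (serum) conditions or with added HGF, alongside serum-free medium.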

A further series has as its system PC3 cells. Description: In vitro cell toxicity, PC3. Type of series: cell-based. The following applies: PC3, 48-hour, 0μM to 250μM.
A further series concerns the target T1, matriptase (Homo sapiens, UniProt Q9Y5Y6).
T1 sequence (Q9Y5Y6 1-855): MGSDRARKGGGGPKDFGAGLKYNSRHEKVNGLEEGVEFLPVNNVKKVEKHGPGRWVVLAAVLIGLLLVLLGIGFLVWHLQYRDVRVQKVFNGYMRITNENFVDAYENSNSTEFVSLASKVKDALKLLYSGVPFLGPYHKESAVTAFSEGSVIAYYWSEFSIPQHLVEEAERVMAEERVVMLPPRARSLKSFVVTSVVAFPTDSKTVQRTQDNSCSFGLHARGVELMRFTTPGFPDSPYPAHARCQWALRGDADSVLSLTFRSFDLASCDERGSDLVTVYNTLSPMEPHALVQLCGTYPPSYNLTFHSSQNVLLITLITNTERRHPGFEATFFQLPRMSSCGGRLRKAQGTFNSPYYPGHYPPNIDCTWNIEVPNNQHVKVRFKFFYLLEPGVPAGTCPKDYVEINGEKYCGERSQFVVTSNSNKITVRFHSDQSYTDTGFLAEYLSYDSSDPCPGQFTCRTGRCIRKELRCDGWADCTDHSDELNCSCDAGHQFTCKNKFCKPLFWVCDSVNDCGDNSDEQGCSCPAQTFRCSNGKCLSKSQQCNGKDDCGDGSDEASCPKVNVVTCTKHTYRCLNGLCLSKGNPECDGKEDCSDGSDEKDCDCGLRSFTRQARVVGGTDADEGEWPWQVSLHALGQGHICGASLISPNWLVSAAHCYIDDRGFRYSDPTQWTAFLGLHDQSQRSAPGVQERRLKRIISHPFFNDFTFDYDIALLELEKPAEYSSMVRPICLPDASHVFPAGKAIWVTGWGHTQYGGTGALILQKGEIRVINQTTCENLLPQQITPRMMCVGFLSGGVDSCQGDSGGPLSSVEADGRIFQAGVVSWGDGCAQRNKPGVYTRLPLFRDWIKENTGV
Description: Matriptase protease inhibition with optimal peptide substrate. Format: biochemical. In short, it runs like this:
as §1

In the next series the test system is trypsin. As to the kind of experiment: Trypsin inhibition. The following applies: read-out: IC50 for trypsin. Type of series: biochemical.
The next series deals with HepG2 cells. As to the kind of experiment: In vitro cell toxicity, HepG2. Format: cell-based. The following applies: HepG2, 48-hour, 0μM to 250μM.
The subject of series [4] is DU145 cells. Description: In vitro cell toxicity, DU145. Type of series: cell-based. Conditions: DU145, 48-hour, 0μM to 250μM.
The test system of a further series is DU145^TMPRSS2 cells. As to the kind of experiment: Matrigel invasion assay, HGF-promoted. Type of series: cell-based. Conditions: DU145^TMPRSS2, p<0.01. In a few lines: as §2

Molecules are shown by their SMILES. Where a name gives a salt, the structure may show the parent alone. Some results are limits rather than exact numbers.

Chain of hepsin (P05981 whole entry): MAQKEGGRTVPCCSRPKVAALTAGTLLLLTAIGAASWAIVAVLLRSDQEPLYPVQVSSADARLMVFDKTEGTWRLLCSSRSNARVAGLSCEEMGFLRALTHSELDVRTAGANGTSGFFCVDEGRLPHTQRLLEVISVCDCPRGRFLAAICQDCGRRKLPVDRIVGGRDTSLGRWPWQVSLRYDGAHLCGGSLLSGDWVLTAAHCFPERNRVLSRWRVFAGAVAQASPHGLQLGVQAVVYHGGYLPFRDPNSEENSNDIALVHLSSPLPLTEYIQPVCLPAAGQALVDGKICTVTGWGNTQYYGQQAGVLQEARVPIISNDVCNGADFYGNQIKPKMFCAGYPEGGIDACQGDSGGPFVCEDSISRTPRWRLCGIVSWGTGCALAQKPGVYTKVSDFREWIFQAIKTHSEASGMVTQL

Take `Cc1[nH]c(/C=C2\C(=O)Nc3ccc(S(=O)(=O)N(C)c4cccc(Cl)c4)cc32)c(C)c1C(=O)N1CCN(C)CC1` [SU11274]: in the series on DU145 cells [1], the “increase of cellular invasion by fibroblast conditioned medium and TMPRSS2” value is given as “abolished”.

On to `COc1cc2nccc(Oc3ccc(NC(=O)C4(C(=O)Nc5ccc(F)cc5)CC4)cc3)c2cc1OC` [cabozantinib], for which the “prostate bone metastasis response” value in the series on prostate bone metastasis is on record as “Striking regressions”.

`CN(Cc1cc(Br)cc(Br)c1N)C1CCCCC1` [BHH, bromhexine hydrochloride]: the IC50 (in general, the midpoint of a concentration-inhibition curve) against thrombin is over 100 µM; against hepsin it was 35 µM; at matriptase, 58 µM; in the series on trypsin it was over 100 µM. The HGF-induced invasion result in the series with LNCaP cells [2] and in the series on C4-2B cells was “significantly attenuated” in each case. The “incidence of distant metastasis to lung and liver sites” value in the series with TRAMP mice is 20%. In addition, the toxicity result in the series on LNCaP cells [3], with PC3 cells, in the series on HepG2 cells and in the series on DU145 cells [4] was “No significant toxicity” in each case. The “migration and invasion phenotypes promoted by HGF” value in the series with PC-3^TMPRSS2 cells and with DU145^TMPRSS2 cells was “significantly reduced” in each case.
